# Rows were chosen to be rich in hits. Some 2.3% of all compounds tested hit in one or more screens of this group.
# V1aR counter = agonists of human V1a receptor, primary screen, counter-screen for OXTR agonist project, fluorescence, CHO-V1R cells; activation, % at 3 µM; Fluo-8 calcium fluorescence, agonist mode; 0% DMSO, 100% 3 nM vasopressin; 320,000 compounds, 0.25% hits; Vasopressin V1a receptor (Homo sapiens), P37288; AID 2797, 2010;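 active means activation above the mean activation of all tested compounds plus 3 SD, per screening run, cut at about 20% in these data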;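 further: signal is peak over basal fluorescence ratio across a 100 second FLIPR read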
# Target sequence (P37288 whole entry, looked up): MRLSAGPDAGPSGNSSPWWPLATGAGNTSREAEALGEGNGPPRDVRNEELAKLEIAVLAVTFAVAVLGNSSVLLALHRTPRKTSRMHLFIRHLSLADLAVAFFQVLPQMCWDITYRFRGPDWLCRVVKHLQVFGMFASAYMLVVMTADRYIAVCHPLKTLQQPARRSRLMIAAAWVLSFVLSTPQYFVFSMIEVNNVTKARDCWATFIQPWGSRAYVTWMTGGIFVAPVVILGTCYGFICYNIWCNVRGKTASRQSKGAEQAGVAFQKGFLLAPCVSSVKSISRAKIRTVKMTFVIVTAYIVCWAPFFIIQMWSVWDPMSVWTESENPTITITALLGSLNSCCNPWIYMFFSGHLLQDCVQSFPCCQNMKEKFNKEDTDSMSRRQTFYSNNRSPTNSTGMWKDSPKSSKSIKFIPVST
# TAAR1 agonist = human TAAR1 agonists, primary screen, Fluo-8 calcium fluorescence, CHO RD-HGA16 cells | Trace amine-associated receptor 1 (Homo sapiens), Q96RJ0 | vehicle wells 0%, saturating PEA agonist 100% | activation, % at 3 µM | 360,000 compounds, 0.99% hits | AID 624467, 2012;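 active means activation above the mean activation of all test compounds in the run plus 3 SD, cut at about 38% in these data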
# Target sequence (Q96RJ0 whole entry, looked up): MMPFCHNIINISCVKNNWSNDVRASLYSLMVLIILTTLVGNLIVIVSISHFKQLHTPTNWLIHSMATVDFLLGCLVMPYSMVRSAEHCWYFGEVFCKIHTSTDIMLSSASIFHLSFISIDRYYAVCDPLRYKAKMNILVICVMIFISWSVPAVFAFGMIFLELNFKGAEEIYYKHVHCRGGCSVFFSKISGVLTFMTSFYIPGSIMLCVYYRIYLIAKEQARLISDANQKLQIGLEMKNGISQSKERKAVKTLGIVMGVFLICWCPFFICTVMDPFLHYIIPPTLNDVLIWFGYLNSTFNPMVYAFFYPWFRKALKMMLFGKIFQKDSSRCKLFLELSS
#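 Test system: RD-HGA16 (CHO) cells co-expressing Gα16 and hTAAR1 / Benchmarks: DMSO vehicle as 0%, PEA at EC100 as 100% / Repeats: no replicates (n 1) / Measure: % activation from peak over basal fluorescence ratio, DMSO-to-PEA scaled / Timing: 17-24 h plating, Fluo-8 75 min 37 °C, 30 min RT / Technique: kinetic Fluo-8 calcium fluorescence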
# OXTR ag = human OXTR agonists, primary screen, fluorescence, CHO-OTR cells, Fluo-8 calcium; Oxytocin receptor (Homo sapiens), P30559; Fluo-8 calcium fluorescence; normalized: DMSO 0%, oxytocin 100%; activation, % at 3 µM; 320,000 compounds, 0.32% hits;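 active means activation above the mean of all tested compounds plus 3 SD, cutoff set per screening run, cut at about 20% in these data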;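 further: peak over basal fluorescence ratio from a 100 s FLIPR kinetic read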
# OXTR potentiate = human OXTR potentiators, primary screen, fluorescence, CHO-OTR cells, Fluo-8 calcium; Oxytocin receptor (Homo sapiens), P30559; Fluo-8 calcium fluorescence, potentiator mode; 0% = oxytocin EC15, 100% = EC100; activation, % at 3 µM; 320,000 compounds, 0.061% hits; AID 2445, 2010;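 active means activation above that plate's cutoff, the mean activation of tested compounds plus 3 SD, cut at about 6.6% in these data, passing the limit was not always enough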;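 further: 100% uses oxytocin at 75 nM as the full agonist control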
#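 Assay system: CHO cell line stably expressing human OTR | Also added: Oxytocin at about EC15, sub-maximal agonist stimulus | Times: Compound 6 min at room temperature before oxytocin, 100 s read | Measured by: Fluo-8 intracellular calcium fluorescence, ex 470-495, em 515-575 nm | Controls: EC15 oxytocin alone as 0%, 75 nM oxytocin as 100%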
# TAAR1 antag = human TAAR1 antagonists, primary screen, Fluo-8 calcium fluorescence, CHO RD-HGA16 cells; antagonist; inhibition, % at 3 µM; 360,000 compounds, 1.5% hits;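 active means inhibition above a per-plate cutoff, the mean inhibition of test compounds on that plate plus 3 SD, cut at about 49% in these data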;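 further: 0% = DMSO plus EC80 beta-PEA response and 100% = DMSO alone without agonist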
#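 test system = CHO RD-HGA16 cells bearing hTAAR1 | replication = singlicate | controls = DMSO-only wells and EC80 β-PEA-stimulated wells | reagent = EC80 β-phenethylamine stimulus | read-out basis = percent inhibition of PEA-evoked calcium signal, max/basal emission ratio | schedule = seeding 17-24 h prior, 75-min 37 °C, 30-min RT dye loading | signal = kinetic Fluo-8 calcium fluorescence measurement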
# TAAR1 ag confirm = human TAAR1 agonists, retest of hits, confirmation, Fluo-8 calcium fluorescence, CHO RD-HGA16 cells; shares compounds with TAAR1 agonist; scaled: DMSO 0%, maximal phenethylamine 100%; activation, % at 3 µM; 2,400 compounds, 82% hits; AID 651783, 2012;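 active means activation above a cutoff set at the run's mean compound activation plus 3 SD, cut at about 39% in these data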
# Ga16 ag counter = nonselective calcium mobilization agonists, CHO-Ga16 cells, counter-screen for hTAAR1 agonist project, cell-based, fluorescence, CHO-Ga16 parental line; shares compounds with TAAR1 agonist; activation, % at 3 µM; 2,400 compounds, 50% hits; AID 651787, 2012; Fluo-8 calcium fluorescence; normalized to maximal ATP response, DMSO zero;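 active means activation above the run cutoff, the mean activation over all tested wells plus 3 SD, cut at about 12% in these data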;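 further: 0% = DMSO wells and 100% = maximal ATP response on the peak over basal ratio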
# TAAR1 desens = TAAR1 desensitization by agonist hits, confirmation, counter-screen for TAAR1 agonist project, cell-based, fluorescence, tachyphylaxis; shares compounds with TAAR1 agonist; CHO RD-HGA16 hTAAR1, Fluo-8 calcium, beta-PEA response inhibition; AID 651951, 2012; inhibition, % at 3 µM; 2,400 compounds, 46% hits;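 active means inhibition above the run cutoff, the mean inhibition of all test compounds plus 3 SD, cut at about 49% in these data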;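 further: beta-PEA stimulus applied at its EC80; loss of beta-PEA calcium signal after compound pretreatment read as receptor desensitization; 0% = DMSO with beta-PEA at EC80 and 100% = DMSO alone without agonist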
# Ga16 antag count = inhibition of ATP-evoked calcium response in CHO-Ga16 cells, counter-screen for TAAR1 agonist project, cell-based, fluorescence; 2,400 compounds, 39% hits; inhibition, % at 3 µM; CHO-Ga16 ATP-induced calcium, Fluo-8 fluorescence; shares compounds with TAAR1 agonist; AID 651952, 2012;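 active means inhibition above the plate's mean compound inhibition plus 3 SD, computed per plate, cut at about 22% in these data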;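 further: 0% = EC80 ATP with DMSO and 100% = DMSO wells without ATP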
# * = called active by the depositor; . = not tested or not shown; ! = a repeat was not active.
SMILES,V1aR counter,TAAR1 agonist,OXTR ag,OXTR potentiate,TAAR1 antag,TAAR1 ag confirm,Ga16 ag counter,TAAR1 desens,Ga16 antag count
Cc1cc(C)n(C(CC(=O)N2CCc3ccccc3C2)C(=O)O)n1 (stereo unspecified),0,102*,1,4,90*,107*,4,94*,4
Cc1cccc(OCC(=O)Nc2ccc(C(=O)NCC(C)C)cc2)c1,3,-1,1,-2,-15,.,.,.,.
NCCCNC(=O)c1ccc(/C=N/O)nc1,0,5,1,-9,-5,.,.,.,.
Cc1c(C(=O)NCc2ccc3c(c2)OCO3)sc2nc(-c3ccccc3)cn12,4,1,3,-5,19,.,.,.,.
O=C(C1=C(O)C(=O)N(CCc2ccccc2)C1c1cccnc1)c1ccco1 (stereo unspecified),2,47*,0,-10,-1,59*,5,4,-3
Cc1cccc(N2C(=O)C(O)=C(C(=O)c3cccs3)C2c2ccc(C(C)C)cc2)n1 (stereo unspecified),33*,69*,33*,-14,26,80*,67*,51*,33*
COc1cccc(-c2nc(CS(=O)(=O)CC(=O)NCCc3ccccc3)c(C)o2)c1,4,71*,2,-4,29,94*,21*,67*,12
O=C(NCCc1ccccc1)Nc1ccc(Cl)cc1,4,47*,1,-6,37,46*,21*,42,28*
c1ccc(N/N=C(\Cc2ncc[nH]2)c2ccccc2)cc1,-1,.,0,-4,.,.,4,.,9
O=C(NCc1ccccc1)C(c1ccccc1)N(C(=O)c1csnn1)C1CCCC1 (stereo unspecified),0,2,2,-5,10,.,.,.,.
NC(=O)C1CCN(C(=O)CCNS(=O)(=O)c2ccccc2F)CC1,0,6,0,-4,4,.,.,.,.
O=C(NNC(=S)NC(=O)c1cccc([N+](=O)[O-])c1)c1ccc(Br)cc1,2,99*,9,-9,14,107*,81*,77*,44*
CC(=O)NC(c1ccc(F)c(F)c1)c1nc(-c2cccc(C(C)C)c2)cs1 (stereo unspecified),.,9,.,.,5,.,.,.,.
CCCNC(=O)C1(C)CCCN(Cc2ccccc2Cl)C1 (stereo unspecified),.,0,.,.,5,.,.,.,.
CC(C)(C)c1ccc(COC(=O)Nc2ccc(F)cc2)cc1,0,-1,-2,-3,20,.,.,.,.
COc1ccccc1CNC(=O)c1cc(-c2ccccc2C)nn1CC1CC(c2cccnc2)=NO1 (stereo unspecified),0,14,-1,-5,37,.,.,.,.
O=c1[nH]c(-c2ccccn2)nc2sc(-c3ccccc3)cc12,.,11,.,.,6,.,.,.,.
Cc1ccc(C(=O)CSc2nnc(-c3snnc3C)n2C2CC2)cc1,10,1,-1,-4,8,.,.,.,.
CCOc1ccc(/C=C/C(O)=C2/C(=O)N(C)C3(C)CC2c2ccccc2O3)cc1OC (stereo unspecified),-1,2,-1,1,15,.,.,.,.
CCN(CC)CCNC(=O)c1ccc(Cl)c(S(=O)(=O)Nc2ccc(Cl)cc2)c1,1,70*!,1,-14,39,4,1,9,4
N=C1/C(=C\c2ccc(-c3cccc(Cl)c3)o2)C(=O)N=C2SC=C(c3ccccc3)N12,-2,0,-1,-9,6,.,.,.,.
CCOC(=O)c1c(NC(=O)C(C)N2CCN(C(=O)c3ccco3)CC2)sc2c1CCCC2 (stereo unspecified),3,84*,2,-5,87*,42*,37*,71*,59*
CC/C(=N\NC(=O)c1cc(C2CC2)[nH]n1)c1ccccc1,0,1,-1,1,-29,.,.,.,.
CCCOc1ccc2oc(=O)c3c(c2c1)CCCN3C(=O)CN1CCc2ccccc2C1,0,73*,-2,-2,3,54*,-1,13,11
Cc1ccccc1CSc1nnc(C)c(=O)n1N,0,0,1,4,-31,.,.,.,.
SMILES,V1aR counter,TAAR1 agonist,OXTR ag,OXTR potentiate,TAAR1 antag,TAAR1 ag confirm,Ga16 ag counter,TAAR1 desens,Ga16 antag count
Cn1c(=O)c2[nH]c(Nc3ccccc3)nc2n(C)c1=O,1,74*,2,-10,33,71*,4,61*,8
Clc1ccccc1Sc1ccc(-c2ccccn2)s1,0,3,-1,-6,-27,.,.,.,.
N/C(Cc1cccc2ccccc12)=N\OC(=O)c1ccccc1F,.,70*,.,.,33,81*,0,47,3
COc1ccc(OCc2cc(C(=O)NC(C)Cc3cnccn3)no2)c(Cl)c1 (stereo unspecified),3,2,1,-3,-8,.,.,.,.
O=C(N/N=C/C=C/c1ccccc1[N+](=O)[O-])c1ccncc1,0,0,0,-15,4,.,.,.,.
O=C(CS(=O)(=O)Cc1ccccc1)NCc1ccco1,0,2,-1,-5,-14,.,.,.,.
CCOC(=O)C1CCCN(CCC(=O)Nc2cccc(Cl)c2C)C1 (stereo unspecified),0,11,-2,-10,7,.,.,.,.
COc1ccc(C(=O)NNC(=S)NC(=O)c2ccco2)cc1,19,59*,18,-12,13,66*,39*,16,13
CSc1ccc(Cn2c(C)c(C(=O)NCc3ccc(Cl)c(Cl)c3)sc2=O)cc1,.,1,.,.,19,.,.,.,.
COc1ccc(OC)c(-c2cc(C(=O)O)c3cc4ccccc4cc3n2)c1,.,1,.,.,-5,.,.,.,.
CCN(c1ccccc1)S(=O)(=O)c1ccc(C(=O)N(CCCN(C)C)c2nc3c(C)cccc3s2)cc1,2,43*,4,-9,29,33,16*,37,32*
